RanGTP-Impb inh: inhibitors of RanGTP-importin-beta interaction, primary screen, biochemical, FRET, CFP-Ran, YFP-importin-beta, homogeneous. cell-free CFP-Ran/YFP-importin-beta FRET ratio. inhibition, % (concentration not given with the values). 1.1% of 300,000 active. Ran GTPase (GTP-bound) - importin-beta complex;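 active = more than half of the replicate wells show a fall in the fluorescence ratio signal beyond about 16%, limit read from the data, passing the limit was not always enough; inconclusive = exactly half of the replicate wells pass the set limit; inactive = fewer than half of replicates pass the limit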;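 note: 0% = DMSO wells and 100% = Ran loaded with GDP instead of GTP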
p97 ATPase inh: inhibitors of human p97 ATPase, primary screen, biochemical. inhibition, % at 8 µM. 0.42% of 220,000 active. recombinant p97 ATPase, Kinase-Glo ATP luminescence, 3 h. Transitional endoplasmic reticulum ATPase (Homo sapiens), P55072. AID 1481, 2009; in the data active = inhibition above about 15%;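 note: 0% = DMSO vehicle and 100% = wells lacking enzyme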
Hck-Nef inh: inhibitors of Nef-activated human Hck kinase, primary screen, biochemical, Z-Lyte FRET, 384-well, Hck-YEEI | Tyrosine-protein kinase HCK (Homo sapiens), P08631 | Recombinant Hck-YEEI plus Nef, Z-Lyte FRET kinase assay | inhibition, % at 20 µM | 0.68% of 220,000 active;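 active = Hck-Nef kinase inhibition above about 50%, limit read from the data; inactive = inhibition below that limit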;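 note: 0% = DMSO with Hck plus Nef and 100% = Hck alone without Nef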
Target sequence (P08631 whole entry, looked up): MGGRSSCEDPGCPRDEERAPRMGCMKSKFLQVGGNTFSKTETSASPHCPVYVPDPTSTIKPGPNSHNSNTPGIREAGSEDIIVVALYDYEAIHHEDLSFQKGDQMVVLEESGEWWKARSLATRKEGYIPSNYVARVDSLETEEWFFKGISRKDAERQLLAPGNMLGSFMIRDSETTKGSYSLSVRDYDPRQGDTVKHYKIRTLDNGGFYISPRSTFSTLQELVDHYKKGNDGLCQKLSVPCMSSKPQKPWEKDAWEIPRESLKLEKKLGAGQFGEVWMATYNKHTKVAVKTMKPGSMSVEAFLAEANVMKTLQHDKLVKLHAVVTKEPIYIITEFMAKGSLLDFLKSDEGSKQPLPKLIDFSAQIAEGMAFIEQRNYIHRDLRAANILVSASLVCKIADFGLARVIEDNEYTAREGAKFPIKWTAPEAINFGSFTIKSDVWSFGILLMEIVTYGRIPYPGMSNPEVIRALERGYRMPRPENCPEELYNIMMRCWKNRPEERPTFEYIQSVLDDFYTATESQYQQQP
Runt-SMMHC FRET: inhibitors of RUNX1 Runt–CBFb-SMMHC binding, primary screen, biochemical, FRET, Cerulean-Runt, Venus-CBFb-SMMHC, uHTS. 0.74% of 220,000 active. Runt-related transcription factor 1 (Homo sapiens) + Core-binding factor subunit beta …. AID 1434, 2008. Cerulean-Runt/Venus-CBFb-SMMHC FRET ratio 530/480, 1 h. inhibition, % at 20 µM;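 active = mean inhibition across duplicate retests at 20 µM reaching about 50%, limit read from the data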;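 note: 0% = DMSO wells and 100% = wells with excess untagged CBFb-SMMHC; inhibitors lower the FRET ratio by blocking Runt binding to CBFb-SMMHC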
TbHK1 inh: Trypanosoma brucei hexokinase 1 inhibitors, primary screen, biochemical, G6PDH-coupled NADH absorbance, MLSCN library; hexokinase 1 [Trypanosoma brucei]; recombinant TbHK1, G6PDH-coupled NADH A340; inhibition, % at 10 µM; 0.11% of 220,000 active;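 active = inhibition of 50% or more in the single-dose primary screen; inactive = inhibition below 50%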
Runt-CBFb FRET: inhibitors of RUNX1 Runt–CBFb binding, primary screen, biochemical, FRET, Cerulean-Runt, Venus-CBFb, uHTS; Cerulean-Runt/Venus-CBFb FRET ratio 530/480, 1 h; 0.46% of 220,000 active; inhibition, % at 20 µM;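 active = inhibition over about 50% at 20 µM in the single-dose screen, limit read from the data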;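 note: 0% = DMSO wells and 100% = excess unlabeled CBFb competitor control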
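Measured by: fluorescence energy transfer, 422 nm excitation, 530/480 nm emission; Assay system: Cerulean-Runt domain; Medium: Tris pH 7.5 buffer with BSA; Measure: loss of energy transfer signal; Controls: 5 µM unlabeled CBFb as full-inhibition high control; Incubation: protein complex preformed 1 h, compound exposure 1 h, room temperature, dark.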
RUNX1 CBFb TR: inhibitors of RUNX1 Runt–CBFb binding, biochemical, TR-FRET; TR-FRET RUNX1 Runt domain-CBFb binding; 20% of 480 active; shares compounds with Runt-CBFb FRET; inhibition, % at 20 µM; in the data active = inhibition above about 40%
* marks the source's active call; other numbers are inactive results; ? = inconclusive; nt = not tested or not shown. A selection: hits, their analogues and other compounds. The true share with any hit is near 2.1%.

SMILES | RanGTP-Impb inh | p97 ATPase inh | Hck-Nef inh | Runt-SMMHC FRET | TbHK1 inh | Runt-CBFb FRET | RUNX1 CBFb TR
O=C(Oc1ccccc1F)c1ccc2c(=O)n3c(nc2c1)CCC3 | 1 | nt | nt | nt | nt | nt | nt
CCOC(=O)c1ccc(N2C(=O)c3n[nH]c(-c4ccco4)c3C2c2ccc([N+](=O)[O-])cc2)cc1 (stereo unspecified) | 7 | 1 | -2 | 8 | 20 | 68* | 30
Cc1cc(C)nc(Nc2cccc(Cl)c2)n1 | 8 | nt | nt | nt | nt | nt | nt
CCOC(=O)c1cnc(-n2nc(C)cc2C)nc1Nc1ccc2c(c1)OCO2 | nt | nt | nt | -2 | nt | 73* | -8
Oc1cc(O)c2c(c1)O[C@H](c1ccc(O)c(O)c1)[C@H](O)C2 | -3 | nt | nt | nt | nt | nt | nt
CC(c1ccccc1C(O)c1ccccc1)N(C)C (stereo unspecified) | 3 | -2 | 1 | 0 | 1 | 57* | -14
C=COCCNC(=O)C1CC(=O)N(c2ccc(C)cc2)C1 (stereo unspecified) | 1 | 2 | 2 | -1 | 5 | 0 | nt
O=C(O)c1cc(NC(=O)c2cccc(C(=O)Nc3cc(C(=O)O)cc(C(=O)O)c3)c2)cc(C(=O)O)c1 | 1 | nt | nt | nt | nt | nt | nt
COc1cccc(C(c2c(N)[nH]c(=S)[nH]c2=O)c2c(N)[nH]c(=S)[nH]c2=O)c1 | 1 | 10 | -22 | 19 | -9 | 51* | 56*
COc1ccc(-c2nc3c(c(=O)c4ccccc4n3C)c(=O)n2Cc2ccccc2)cc1 | -1 | -2 | 1 | 4 | 1 | 53* | 61*
CC(=O)c1ccc(C(=O)N2CCc3c([nH]c4ccccc34)C2c2cccc(C)n2)s1 (stereo unspecified) | 2 | 4 | -16 | 0 | -26 | 0 | nt
CCC1C2CN(C(C)=O)CC=C2C(C#N)=C(N)C1(C#N)C#N (stereo unspecified) | 0 | 5 | 6 | 25 | 34 | 8 | nt
Cc1onc(-c2ccccc2)c1C(=O)NC(=S)Nc1sc2c(c1C#N)CCCC2 | 0 | -1 | -3 | 37 | -2 | 51* | 10
CC1CC/C(=N/Nc2ccccc2)C(=O)N1 (stereo unspecified) | -3 | -4 | -1 | 1 | -38 | 51* | 14
O=C(Nc1ccnn1C1CCN(Cc2cc(Cl)ccc2O)CC1)c1cccnc1 | 1 | nt | nt | nt | nt | nt | nt
O=c1cc(-c2ccccc2)nc(SCCOc2ccccc2Cl)[nH]1 | ? | -3 | 9 | -2 | -5 | -4 | nt
O=C(NNC(=O)C1[C@H]2CCCC[C@@H]12)NC1CCCCC1 (stereo partly specified) | 2 | 3 | 0 | 4 | 2 | 2 | nt
CC(=O)Nc1ccc(S(=O)(=O)N2CCN(c3cc(C(F)(F)F)ccn3)CC2)cc1 | 2 | 6 | 10 | -3 | -12 | 56* | 76*
Cc1noc(C)c1C(=O)NCc1ccccc1 | 4 | 4 | 0 | 1 | 2 | 2 | nt
N#C/C(=C\c1c(N2CCCCCC2)nc2ccccn2c1=O)C(=O)NCc1ccco1 | 6 | -2 | -3 | -3 | -20 | 75* | 22
COC(=O)CC1C(=O)NC2CCCCC2N1C(=O)CCl (stereo unspecified) | 4 | 4 | 4 | -6 | -7 | 51* | 35
CSc1nc(-c2cccs2)c(C#N)c(=O)[nH]1 | 3 | 7 | 8 | -5 | -15 | 1 | nt
NS(=O)(=O)c1ccc(NC(=S)NCc2ccccc2)cc1 | 5 | -6 | 3 | 28 | 8 | 52* | 6
Cn1ccnc1Sc1nc2ccccc2nc1NS(=O)(=O)c1ccccc1 | ? | 4 | -3 | 73* | -12 | 61* | 54*
O=C(CN1CCN(Cc2cccc3ccccc23)CC1)NCCc1ccccc1 | 3 | nt | nt | nt | nt | nt | nt
SMILES | RanGTP-Impb inh | p97 ATPase inh | Hck-Nef inh | Runt-SMMHC FRET | TbHK1 inh | Runt-CBFb FRET | RUNX1 CBFb TR
CC(C)C[C@H](NC(=O)c1[nH]cnc1C(=O)N[C@@H](C)c1ccccc1)C(=O)OCc1ccccc1 | -4 | nt | 4 | -6 | -6 | 0 | nt
Cc1cc(C)nc(SCNC(=O)c2ccccc2)n1 | -6 | 0 | 8 | 18 | -2 | 69* | -14
Cc1[nH]c2ccccc2c1C1=NNC(=Nc2ccc(F)cc2)SC1 | nt | 6 | 1 | 47 | -17 | 53* | -2
CCOC(=O)C1=C(CC)Nc2ccccc2N=C1NC(=O)c1ccc(S(=O)(=O)N2CCOCC2)cc1 | -4 | 1 | 13 | 18 | -3 | -1 | nt
Clc1cccc(Nc2c3c(nc4ncnn24)CCC3)c1 | 0 | 3 | 2 | -1 | 1 | 54* | 3
CC(C)CCNC(=O)c1onc(CSc2ccccc2)c1C(=O)NCCC(C)C | 3 | nt | nt | nt | nt | nt | nt
Cc1ccc(/C=c2\sc3nc(-c4ccco4)nn3c2=O)o1 | 12 | 6 | 13 | 29 | -4 | 53* | 88*
COc1cc(C)c(NC(=O)C(=S)NCCc2ccccc2)cc1C | -2 | 0 | 29 | 34 | -1 | 51* | 15
Cc1cc(C(=O)OC(C(=O)Nc2ccc(C)c(Cl)c2)c2ccccc2)c(C)o1 (stereo unspecified) | -1 | 3 | 0 | 10 | 2 | 65* | -11
O=C1c2cnc3ncnn3c2CC2c3ccccc3CCN12 (stereo unspecified) | 4 | 6 | 32 | 36 | 0 | 14 | nt
CN1/C(=C\C(=O)c2cccnc2)Sc2ccccc21 | 10 | -5 | 44 | 51* | -9 | 66* | 14
COc1cc(C2C3=C(CC(C)(C)CC3=O)Nc3c2c(=O)[nH]c(=O)n3Cc2ccccc2)ccc1O (stereo unspecified) | ? | 3 | 4 | 115* | -3 | 76* | 6
COC(=O)CN(Cc1ccccc1)S(=O)(=O)c1ccc(OC)c(OC)c1 | -2 | 3 | 0 | -1 | -6 | -1 | nt
O=C(CSc1nnc(CNC(=O)c2ccco2)o1)Nc1nc2ccccc2s1 | 2 | -2 | -7 | 21 | 8 | 56* | 64*
COc1cc(C2C3=C(CC(C)(C)CC3=O)N(C)C3=C2C(=O)CC(C)(C)C3)ccc1O | 11 | nt | nt | nt | nt | nt | nt
COC(=O)C1=CN(Cc2ccc(OC)cc2)C=C(C(=O)OC)C1c1cc(OC)c(OC)c(OC)c1 | 13 | nt | nt | nt | nt | nt | nt
O=C(O)c1cccc(S(=O)(=O)Nc2ccc3oc(=O)sc3c2)c1 | 0 | 3 | -1 | 68* | 7 | 65* | 21
O=Cc1cn(-c2ccccc2)nc1-c1ccc(F)cc1 | 2 | nt | nt | nt | nt | nt | nt

Screening data deposited in PubChem BioAssay by several laboratories.
